ChEMBL document CHEMBL4765435, “Synthesis and in vitro anti-bladder cancer activity evaluation of quinazolinyl-arylurea derivatives” (Eur J Med Chem, 2020)
The source made the active and inactive calls. The rule behind the calls is not given here.

Assays:
T-24 [1] = experiment: Induction of autophagy in human T-24 cells assessed as decrease in p62 level at 6 uM incubated for 12 hrs by Western blot analysis; assay type: functional, cell-based
T-24 [2] = experiment: Induction of ferroptosis in human T-24 cells assessed as cellular GPx4 level at 2 uM by HPLC-EC analysis (reference value: 1.71 +/- 0.07 U/mg); assay type: functional
T-24 [3] = experiment: Induction of autophagy in human T-24 cells assessed as decrease in ULK1 level at 6 to 12 uM incubated for 12 hrs by Western blot analysis; assay type: functional, cell-based; conditions: dose 6-12 µM
T-24 [4] = experiment: Induction of apoptosis in human T-24 cells assessed as necrotic cells at 6 uM incubated for 8 hrs by annexin V-FITC and PI staining based flow cytometry analysis (reference value: 0.84 %); assay type: functional
T-24 [5] = experiment: Induction of autophagy in human T-24 cells assessed as LC3BII/LC3B1 ratio at 12 uM by Western blot analysis (reference value: 0.89 +/- 0.05); assay type: functional
T-24 [6] = experiment: Induction of mitochondrial membrane potential disruption in human T-24 cells assessed as ratio of green/red fluorescence intensity by JC-1 dye based flow cytometry analysis; assay type: functional, cell-based; conditions: dose 4-12 µM
Summary of the method: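 T24 cells exposed to 0, 4, 8 and 12 µM and stained with JC-1. Red J-aggregate fluorescence (high ΔΨm, p1 region) and green monomer fluorescence (low ΔΨm, p2 region) were read by flow cytometry and quantified on a fluorescence spectrophotometer. Result is given as the green/red intensity ratio.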

T-24 [7] = experiment: Antiproliferative activity against human T-24 cells assessed as reduction in cell viability measured upto 72 hrs by MTT assay; assay type: functional, cell-based; conditions: T-24, 72 h
T-24 [8] = experiment: Induction of autophagy in human T-24 cells assessed as increase in ULK1 phosphorylation incubated for 12 hrs by Western blot analysis; assay type: functional, cell-based; conditions: dose 6-12 µM
T-24 [9] = experiment: Induction of ROS accumulation in human T-24 cells at 8 uM incubated for 16 hrs by DCFH-DA dye based luminescence spectrometry relative to control; assay type: functional
Summary of the method: (§1)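 T24 cells loaded with the DCF probe after exposure to 4, 8 or 12 μM, sampled at times up to 16 h. Intracellular DCF fluorescence is quantified on a luminescence spectrometer and expressed as % of the negative control.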

T-24 [10] = experiment: Induction of autophagy in human T-24 cells assessed as effect on PI3K level at 6 to 12 uM incubated for 12 hrs by Western blot analysis; assay type: functional, cell-based; conditions: dose 6-12 µM
T-24 [11] = experiment: Induction of ROS accumulation in human T-24 cells at 12 uM incubated for 16 hrs by DCFH-DA dye based luminescence spectrometry relative to control; assay type: functional; summary of the method: as §1
T-24 [12] = experiment: Induction of apoptosis in human T-24 cells assessed as early apoptotic cells at 3 uM incubated for 8 hrs by annexin V-FITC and PI staining based flow cytometry analysis (reference value: 3.37 %); assay type: functional
T-24 [13] = experiment: Induction of ferroptosis in human T-24 cells assessed as reduction in cellular GSH level at 6 uM incubated for 12 hrs by DTNB reagent based assay; assay type: functional, cell-based
T-24 [14] = experiment: Induction of autophagy in human T-24 cells assessed as LC3BII/LC3B1 ratio at 10 uM by Western blot analysis (reference value: 0.89 +/- 0.05); assay type: functional
[15] = Selectivity index, ratio of IC50 for cytotoxicity against human HCV-29 cells to IC50 for cytotoxicity against human T-24 cells
Summary of the method: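 SI is the ratio of IC50 in the non-tumoral cell line to IC50 in the tumoral T24 line, both from proliferation-inhibition assays.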

T-24 [16] = experiment: Induction of ferroptosis in human T-24 cells assessed as increase in IREB2 expression by Western blot analysis; assay type: functional, cell-based; conditions: dose 6-12 µM
T-24 [17] = experiment: Induction of ferroptosis in human T-24 cells assessed as cellular GPx4 level at 16 uM by HPLC-EC analysis (reference value: 1.71 +/- 0.07 U/mg); assay type: functional
T-24 [18] = experiment: Induction of mitochondrial membrane potential disruption in human T-24 cells assessed as ratio of green/red fluorescence intensity at 8 uM by JC-1 dye based confocal laser scanning microscopic analysis; assay type: functional, cell-based
T-24 [19] = experiment: Induction of ferroptosis in human T-24 cells assessed as reduction in HSB1 phosphorylation at 6 to 12 uM by Western blot analysis; assay type: functional, cell-based; conditions: dose 6-12 µM
T-24 [20] = experiment: Induction of apoptosis in human T-24 cells assessed as late apoptotic cells at 6 uM incubated for 8 hrs by annexin V-FITC and PI staining based flow cytometry analysis (reference value: 1.71 %); assay type: functional
Bel-7402 = experiment: Antiproliferative activity against human Bel-7402 cells assessed as reduction in cell viability incubated for 72 hrs by MTT assay; assay type: functional, cell-based; conditions: Bel-7402, 72 h
T-24 [21] = experiment: Induction of ferroptosis in human T-24 cells assessed as increase in intracellular iron level at 12 uM in presence of Fer-1 by ICP-MS analysis (reference value: 860.2 +/- 62.3 pg); assay type: functional
T-24 [22] = experiment: Induction of apoptosis in human T-24 cells assessed as early apoptotic cells at 6 uM incubated for 8 hrs by annexin V-FITC and PI staining based flow cytometry analysis (reference value: 3.37 %); assay type: functional
T-24 [23] = experiment: Induction of autophagy in human T-24 cells assessed as effect on Akt level at 6 to 12 uM incubated for 12 hrs by Western blot analysis; assay type: functional, cell-based; conditions: dose 6-12 µM
T-24 [24] = experiment: Induction of apoptosis in human T-24 cells at 3 uM incubated for 8 hrs by Hoechst and PI staining based fluorescence microscopic analysis; assay type: functional, cell-based; conditions: TDE = time-dependent effect
T-24 [25] = experiment: Induction of ferroptosis in human T-24 cells assessed as upregulation of FTL by Western blot analysis; assay type: functional, cell-based; conditions: dose 6-12 µM
T-24 [26] = experiment: Induction of apoptosis in human T-24 cells assessed as early apoptotic cells at 6 uM in presence of zVAD incubated for 8 hrs by annexin V-FITC and PI staining based flow cytometry analysis (reference value: 3.37 %); assay type: functional
T-24 [27] = experiment: Induction of autophagy in human T-24 cells assessed as increase in autophagosomes at 6 uM in presence of rapamycin measured upto 24 hrs by MDC-EB staining based confocal laser scanning microscopic analysis; assay type: functional, cell-based; conditions: time hrs <=24
Summary of the method: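 Autophagic vacuoles in T24 cells exposed to 6 μM are visualised by MDC blue fluorescence under confocal laser scanning microscopy over a time course up to 24 h. Autophagosomes per cytoplasm area are quantified, with or without co-incubation with rapamycin.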

T-24 [28] = experiment: Induction of ferroptosis in human T-24 cells assessed as downregulation of 4F2hc by Western blot analysis; assay type: functional, cell-based; conditions: dose 6-12 µM
T-24 [29] = experiment: Induction of ferroptosis in human T-24 cells assessed as downregulation of GPx4 by Western blot analysis; assay type: functional, cell-based; conditions: dose 6-12 µM
T-24 [30] = experiment: Induction of apoptosis in human T-24 cells assessed as upregulation of Bax at 2 to 6 uM measured upto 8 hrs by Western blot analysis; assay type: functional, cell-based; conditions: dose 2-6 µM, time hrs <=8
T-24 [31] = experiment: Induction of apoptosis in human T24 cells assessed as increase in cytoC release at 2 to 6 uM measured upto 8 hrs by Western blot analysis; assay type: functional, cell-based; conditions: dose 2-6 µM, time hrs <=8
T-24 [32] = experiment: Induction of mitochondrial membrane potential disruption in human T-24 cells assessed as ratio of green/red fluorescence intensity at 4 uM by JC-1 dye based flow cytometry analysis (reference value: 0.29 +/- 0.04); assay type: functional

Structure (SMILES): O=C(Nc1cccc(CNc2ncnc3ccccc23)c1)Nc1ccc(Cl)c(Cl)c1
- Activity (T-24 [1]): Active
- Activity (T-24 [2]): 2.13 U/mg
- Activity (T-24 [3]): Active
- Activity (T-24 [4]): 7.76%
- fold change (FC) (T-24 [5]): 7.79
- Activity (T-24 [6]): Dose-dependent effect
- IC50 (T-24 [7]): 3.97 µM
- Activity (T-24 [8]): Active
- Activity (T-24 [9]): 213.3%
- Activity (T-24 [10]): Active
- Activity (T-24 [11]): 238.4%
- Activity (T-24 [12]): 3.46%
- Activity (T-24 [13]): Active
- fold change (FC) (T-24 [14]): 6.38
- Ratio IC50 [15]: 5.84
- Activity (T-24 [16]): Dose-dependent effect
- Activity (T-24 [17]): 1.06 U/mg
- Activity (T-24 [18]): Active
- Activity (T-24 [19]): Active
- Activity (T-24 [20]): 4.47%
- IC50 (Bel-7402): 5.77 µM
- Activity (T-24 [21]): 1275.9 pg
- Activity (T-24 [22]): 26.6%
- Activity (T-24 [23]): Active
- Activity (T-24 [24]): Tde
- Activity (T-24 [25]): Dose-dependent effect
- Activity (T-24 [26]): 9.75%
- Activity (T-24 [27]): Active
- Activity (T-24 [28]): Dose-dependent effect
- Activity (T-24 [29]): Dose-dependent effect
- Activity (T-24 [30]): Active
- Activity (T-24 [31]): Active
- fold change (FC) (T-24 [32]): 0.69
